High-throughput results as filed in PubChem.
Compounds with a hit are over-represented: about 1.3% of the library has one in this group of screens.
mABHD4 FP = ABHD4 inhibitors, primary screen, biochemical, fluorescence polarization, mouse; purified mABHD4, FP-Rh probe fluorescence polarization; inhibition, % at 8.92 µM; actives 0.54% (n = 370,000); AID 720543, 2013;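 active = inhibition exceeding the mean over every tested compound plus 3 SD, cut at about 30% in these data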;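 also: 0% = plate median of compound wells and 100% = S159A mutant with DMSO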
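Doses – 8.92 µM, single dose · Material – wild-type mouse ABHD4 protein · Replication – single well per compound (singlicate) · Measure – percent inhibition of probe binding, normalized to plate controls · Schedule – 45 min compound pre-incubation plus 60 min probe step, 25 °C · Detection – fluorescence polarization with parallel and perpendicular emission, 525/598 nm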
DDE Tn6 FP inh = inhibitors of Tn6 peptide binding to fibrin DD(E), primary screen, biochemical, fluorescence polarization, human fibrin, Tn6 probe; Fibrinogen beta chain (Homo sapiens), P02675; Fibrin DD(E) TRITC-Tn6 fluorescence polarization displacement; inhibition, % at 8.3 µM; actives 0.21% (n = 370,000);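 active = inhibition above a per-campaign cutoff: mean of compounds within control limits plus 3 SD, cut at about 15% in these data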;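 also: 0% = median of all compound wells on the plate and 100% = blocking peptide control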
TCR-CD3 inh = inhibitors of human TCR-CD3 interaction, primary screen, biochemical, fluorescence, TAMRA-labeled TCR probe | actives 0.37% (n = 360,000) | inhibition, % at 9.4 µM | AID 651800, 2012; in the data active = inhibition above about 19%;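 also: recombinant mutant TCR 2C K166C tagged with TAMRA read by polarization; 0% = receptor in buffer alone and 100% = receptor with positive control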
DDE Tn7 FP inh = inhibitors of Tn7 peptide binding to fibrin DD(E), primary screen, biochemical, fluorescence polarization, human fibrin, Tn7 probe. Fibrinogen beta chain (Homo sapiens), P02675. FP displacement of FITC-Tn7 peptide from fibrin DD(E); 0% = median of compound wells per plate. inhibition, % at 8.3 µM. actives 0.13% (n = 370,000). AID 720508, 2013;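 active = inhibition above the mean of compounds falling within the control limits plus 3 SD of them, cut at about 14% in these data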;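 also: 0% = plate median of compound wells and 100% = 10 µM Aha-Tn7 peptide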
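assay system = human clot-derived fibrin DD(E) complex | quantity = Fibrin-DD(E) at 2 µM final | timing = 10 min preincubation, 3 h with tracer, room temperature | signal = fluorescence polarization | measure = percent inhibition | benchmarks = high control wells with 10 µM unlabelled Aha-Tn7 peptide (full inhibition) | replicates = singlicate testing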
HTRA1 inh = HTRA1 serine protease inhibitors, primary screen, biochemical, fluorescence polarization, HTS | recombinant HTRA1, FP-rhodamine activity-based probe | inhibition, % at 5.96 µM | actives 0.5% (n = 340,000) | Q92743; in the data active = inhibition above about 36%;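 also: 0% = enzyme with DMSO and 100% = wells lacking enzyme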
Target sequence (Q92743 whole entry, looked up): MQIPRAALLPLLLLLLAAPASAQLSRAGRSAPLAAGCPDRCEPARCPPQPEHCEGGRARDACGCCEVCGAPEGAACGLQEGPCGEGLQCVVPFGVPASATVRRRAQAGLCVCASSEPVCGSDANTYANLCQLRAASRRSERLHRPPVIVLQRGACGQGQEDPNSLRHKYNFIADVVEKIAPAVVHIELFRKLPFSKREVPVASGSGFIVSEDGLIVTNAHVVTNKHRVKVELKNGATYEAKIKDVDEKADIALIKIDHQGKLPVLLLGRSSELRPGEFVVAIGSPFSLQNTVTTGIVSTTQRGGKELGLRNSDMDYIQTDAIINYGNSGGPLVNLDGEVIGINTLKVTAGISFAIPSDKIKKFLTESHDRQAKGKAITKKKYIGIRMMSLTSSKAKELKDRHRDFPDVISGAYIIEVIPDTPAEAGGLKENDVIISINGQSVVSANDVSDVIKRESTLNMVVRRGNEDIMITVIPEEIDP
HTRA1 conf = HTRA1 protease inhibitors, retest, confirmation, biochemical, fluorescence polarization; recombinant HTRA1, FP-rhodamine activity-based probe; AID 540248, 2011; shares compounds with HTRA1 inh; actives 66% (n = 1,600); inhibition, % at 5.96 µM;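 active = mean inhibition over three repeats above a set limit taken from the earlier primary screen, cut at about 37% in these data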;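 also: 0% = HTRA1 with DMSO and 100% = wells lacking HTRA1; inhibitors block probe binding so polarization drops and inhibition rises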
Active calls of the source: *.

CCOc1ccc2oc(C(=O)N(Cc3nnc(-c4ccccc4Cl)o3)C3CC3)c(C)c2c1 was read as mABHD4 FP -9.6, DDE Tn6 FP inh -5.4, TCR-CD3 inh 2.8, DDE Tn7 FP inh -5.3 and HTRA1 inh -36.4.
CC(C)(C)c1cc(NC(=O)c2ccco2)n(-c2ccccc2)n1 was read as mABHD4 FP 6.7, DDE Tn6 FP inh -5.7, TCR-CD3 inh -1.8, DDE Tn7 FP inh -2.0 and HTRA1 inh -3.0.
Cc1n[nH]c(=O)c2c(NC(=O)CSc3nc4ccccc4c(=O)n3CCCO)oc(C)c12 was read as mABHD4 FP -6.1, DDE Tn6 FP inh 1.9, TCR-CD3 inh -6.0, DDE Tn7 FP inh 9.2, HTRA1 inh 37.9* and HTRA1 conf -1.6.
`CCOc1ccccc1NC(=O)c1ccc(S(=O)(=O)N(C)c2ccccc2)cc1` gave mABHD4 FP -5.5, DDE Tn6 FP inh -3.2, TCR-CD3 inh -5.2, DDE Tn7 FP inh 4.2 and HTRA1 inh -10.2.
Cc1cc(C)c2sc(NNC(=O)c3ccc(S(=O)(=O)N4CCc5ccccc5C4)cc3)nc2c1 was read as mABHD4 FP 1.5, DDE Tn6 FP inh -7.9, TCR-CD3 inh -10.6, DDE Tn7 FP inh -3.3, HTRA1 inh 44.5* and HTRA1 conf 41.7*.
`NC(=O)Nc1n[nH]c(-c2ccccc2)n1` gave mABHD4 FP -1.3, DDE Tn6 FP inh 1.2, TCR-CD3 inh -1.5, DDE Tn7 FP inh 4.0 and HTRA1 inh 8.3.
Cc1ccc2c(Cl)cc(Cl)c(O)c2n1 was read as mABHD4 FP 5.2, DDE Tn6 FP inh 0.2, TCR-CD3 inh -4.4, DDE Tn7 FP inh 5.0, HTRA1 inh 39.8* and HTRA1 conf 46.9*.
Cc1ccc(N=Nc2ccc(O)c3ncccc23)cc1 was read as mABHD4 FP 16.3, DDE Tn6 FP inh -1.8, TCR-CD3 inh 5.1, DDE Tn7 FP inh 11.0, HTRA1 inh 49.7* and HTRA1 conf 69.5*.
CCC(=O)NC(C)c1cc(Cl)c2cccnc2c1O (stereo unspecified) was read as mABHD4 FP -1.3, DDE Tn6 FP inh 1.4, TCR-CD3 inh 4.0, DDE Tn7 FP inh -4.4, HTRA1 inh 47.6* and HTRA1 conf 82.3*.
CC1Cc2ccccc2N1C(=O)C1CCN(S(=O)(=O)Cc2ccccc2)CC1 (stereo unspecified) was read as mABHD4 FP 5.0, DDE Tn6 FP inh 4.4, TCR-CD3 inh 4.0, DDE Tn7 FP inh -6.1 and HTRA1 inh 3.5.
Screening CCOC(=O)c1c(C)oc2c1c(C=NCc1ccccn1)c(O)c1ccccc12 returned mABHD4 FP 34.3*, DDE Tn6 FP inh 4.9, TCR-CD3 inh 1.5, DDE Tn7 FP inh -2.1, HTRA1 inh 43.5* and HTRA1 conf 60.4*.
`Cc1cccc(NC(=O)COc2coc(CN3CCN(c4ccccc4)CC3)cc2=O)c1C` gave mABHD4 FP 1.7, DDE Tn6 FP inh -2.0, TCR-CD3 inh 6.3, DDE Tn7 FP inh 1.8, HTRA1 inh 57.1* and HTRA1 conf 10.0.
For CCOc1cc(N2CCOCC2)c(OCC)cc1NC(=O)c1nn(CC)c(=O)c2ccccc12 the results were mABHD4 FP 4.0, DDE Tn6 FP inh -5.7, TCR-CD3 inh -2.8, DDE Tn7 FP inh 0.1, HTRA1 inh 41.3* and HTRA1 conf 45.0*.
`CCCC(c1nnnn1CC(=O)OCC)N(Cc1cc2c(C)cc(C)cc2[nH]c1=O)C1CCCC1` (stereo unspecified) gave mABHD4 FP -2.9, DDE Tn6 FP inh -0.7, TCR-CD3 inh -3.7, DDE Tn7 FP inh 0.3 and HTRA1 inh -0.6.
`COc1ccc(NC(=O)c2ccccc2NS(=O)(=O)c2ccc(C)cc2)c([N+](=O)[O-])c1` gave mABHD4 FP 0.7, DDE Tn6 FP inh 0.6, TCR-CD3 inh -9.0, DDE Tn7 FP inh -4.6 and HTRA1 inh -9.4.
C[C@H](NS(=O)(=O)c1ccc(Cl)cc1)C(=O)OCC(=O)c1ccc[nH]1 was read as mABHD4 FP -4.6, DDE Tn6 FP inh -3.4, TCR-CD3 inh -6.3, DDE Tn7 FP inh -1.1, HTRA1 inh 37.6* and HTRA1 conf -1.1.
For C/C(=N\NC(=O)c1cc2ccccc2cc1O)c1ccc2c(c1)OCO2 the results were mABHD4 FP 13.3, DDE Tn6 FP inh -0.9, TCR-CD3 inh 0.9, DDE Tn7 FP inh 0.3, HTRA1 inh 41.8* and HTRA1 conf 6.7.
Screening CCOC(=O)/C=c1\s/c(=C\c2ccc3cc(OC)ccc3c2)c(=O)n1CC(=O)NCC1CCCO1 (stereo unspecified) returned mABHD4 FP -12.9, DDE Tn6 FP inh -6.1, TCR-CD3 inh 1.9, DDE Tn7 FP inh -6.0 and HTRA1 inh -11.4.
CCn1c(=O)c(C(=O)CN2c3ccccc3CC2C)c(N)n(Cc2ccccc2)c1=O (stereo unspecified) was read as mABHD4 FP 10.5, DDE Tn6 FP inh -4.5, TCR-CD3 inh -3.7, DDE Tn7 FP inh 2.6, HTRA1 inh 37.8* and HTRA1 conf 5.9.
`O=C(Nc1ccnn1C1CCN(C2CCC2)CC1)c1ccccc1Cl` gave mABHD4 FP 8.2, DDE Tn6 FP inh 2.3, TCR-CD3 inh -2.1, DDE Tn7 FP inh 1.2 and HTRA1 inh 1.6.
Screening O=C(COc1ccccc1)Nc1cccc(-c2nn[nH]n2)c1 returned mABHD4 FP -4.6, DDE Tn6 FP inh -3.3, TCR-CD3 inh -13.7, DDE Tn7 FP inh 1.7 and HTRA1 inh 6.0.
Screening Oc1c(Cl)cc(Cl)c2cccnc12 returned mABHD4 FP 11.1, DDE Tn6 FP inh 5.2, TCR-CD3 inh -3.1, DDE Tn7 FP inh -3.7, HTRA1 inh 48.2* and HTRA1 conf 56.0*.
Cc1ccc(-c2ccc(=O)n(CC(=O)NCCC(C)C)n2)cc1 was read as mABHD4 FP -1.4, DDE Tn6 FP inh 3.6, TCR-CD3 inh 3.7, DDE Tn7 FP inh 3.3 and HTRA1 inh 6.1.
For Cc1cc(C(=O)NCc2ccc(Cl)cc2)n(-c2ccccc2)n1 the results were mABHD4 FP -5.3, DDE Tn6 FP inh 3.9, TCR-CD3 inh -8.3, DDE Tn7 FP inh 9.2 and HTRA1 inh -2.8.
`N#C/C(=C\c1cccnc1)C(=O)Nc1ccc(C(=O)O)cc1` gave mABHD4 FP -6.2, DDE Tn6 FP inh -14.0, TCR-CD3 inh 1.4, DDE Tn7 FP inh -7.3 and HTRA1 inh 4.0.
For CN=c1scc(-c2ccc(F)cc2)n1/N=C/c1ccc(O)c(O)c1 the results were mABHD4 FP 32.5*, DDE Tn6 FP inh -2.9, TCR-CD3 inh 5.2, DDE Tn7 FP inh 6.0, HTRA1 inh 64.2* and HTRA1 conf 69.0*.
Cc1ccc(N=Cc2ccc[nH]2)c(O)c1 was read as mABHD4 FP 7.9, DDE Tn6 FP inh 4.0, TCR-CD3 inh -12.0, DDE Tn7 FP inh -1.4, HTRA1 inh 44.1* and HTRA1 conf 21.2.
